The species entered for data set [1] is Danio rerio. In words: (§1) Toxicity in zebrafish assessed as organism survival at 5 uM treated at 48 hrs post-fertilization measured after 3 days. Format: organism-based. To be noted: in vivo, 72 h, 5 µM. The method, boiled down: (§2)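 AB wild-type zebrafish embryos dechorionated with pronase at 48 hpf, 3 per well in methylene blue-free E3 medium. Dosed at 5 uM from 10 mM DMSO stocks (1% v/v DMSO). Kept at 28 °C for 72 h without food; survival scored at day 5 versus vehicle controls. Two experiments, each in triplicate.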

A short description of data set [2]: Antiprion activity against PrPsc infected in mouse ScN2a cells assessed as complete clearance of PrPSc after 5 days by ELISA. To be noted: 120 h. In kind it is cell-based. The method, boiled down:
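ScN2a cells (N2a infected with RML prion strain) seeded at 4×10^5 cells/well in MEM with 10% FBS, GlutaMax, geneticin. Compound added 4 h after seeding, 0.5% final DMSO, 5 days at 37 °C. Lysates captured on D18 Fab-coated ELISA plates overnight at 4 °C, HRP-D13 detection, ABTS, absorbance at 405 nm. Dose-response curves from three independent experiments.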

The nature of data set [3]: Antiprion activity against PrPsc infected in mouse SMB.s15 cells assessed as complete clearance of PrPSc after 5 days by dot blot analysis. To be noted: SMB.s15, 120 h. Format: cell-based. In a few lines: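 SMB.s15 cells (scrapie-infected, mesodermal origin) in Medium 199 with 10% newborn calf and 5% fetal calf serum, seeded at 12,000 cells/well, 24 h attachment. Compound added from DMSO stock via HBSS dilution, 5 days at 37 °C. Lysates dot-blotted, proteinase K digestion (1 h, 37 °C), guanidine thiocyanate, anti-PrP 6H4 mAb, ECL. Triplicate, PrPSc relative to DMSO-only control.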

In another data set the test system is ScN2a. In words: Cytotoxicity against mouse ScN2a cells up to 32 uM. In kind it is cell-based. In a few lines: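 ScN2a cells seeded separately in 96-well plates. Calcein cell viability assay run in parallel with the ELISA screen, up to 32 uM maximum.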
The species entered for data set [4] is Danio rerio. Kind of data set: (§3) Toxicity in zebrafish assessed as mortality rate at 5 uM measured after 72 hrs. Format: organism-based. The settings on record: in vivo, 72 h, 5 µM. In a few lines: as §2
Data set [5] in a line: Metabolic stability in mouse liver microsomes assessed as compound remaining after 30 mins by HPLC analysis. To be noted: read-out: Stability. Format: ADME, Microsome. In a few lines:
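Mouse liver microsomes (0.5 mg/mL stock) in 0.2 M potassium phosphate pH 7.0 with DL-isocitrate, MgCl2 and isocitrate dehydrogenase. Preincubated 5 min at 37 °C, then started with NADPH. Sampled at t=0 and after 30 min at 37 °C, quenched in ice-cold acetonitrile with internal standard. Analysed by C18 HPLC, UV at 267 nm, in triplicate.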

Data set [6] in a line: Cytotoxicity against mouse SMB.s15 cells at 20 uM after 5 days by MTT assay. To be noted: smb.s15, 120 h. In kind it is cell-based. In a few lines:
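SMB.s15 cells at 12,000 cells/well, exposed to compound for 5 days at 37 °C (DMSO stock diluted via HBSS into medium). Viability measured by MTT assay per the reagent's standard protocol.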
(Formazan colour is commonly taken as a measure of viable cells.)

The species named for data set [7] is Danio rerio. Kind of data set: Toxicity in zebrafish assessed as otic capsule deformities at 5 uM treated at 48 hrs post-fertilization measured after 3 days by acridine orange staining method. To be noted: in vivo, 72 h. In kind it is organism-based. The method, boiled down: (§4)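 Zebrafish larvae dosed at 5 uM from 48 hpf for three days (28 °C, E3 medium, 1% DMSO). Stained with acridine orange at 1 mg/mL in E3 for 30 min, then washed 3 × 10 min. Anesthetized with tricaine, mounted in 1% low-melt agarose with tricaine, and examined by microscopy for apoptosis and deformities.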

Data set [8] is filed under the species Danio rerio. In words: Toxicity in zebrafish assessed as swim bladder deformities at 5 uM treated at 48 hrs post-fertilization measured after 3 days by acridine orange staining method. Format: organism-based. To be noted: in vivo, 72 h. In a few lines: as §4
Data set [9] can be described thus: Solubility of the compound. Format: physicochemical.
Data set [10] is filed under the species Danio rerio. In words: Toxicity in zebrafish assessed as yolk deformities at 5 uM treated at 48 hrs post-fertilization measured after 3 days by acridine orange staining method. Format: organism-based. To be noted: in vivo, 72 h. In a few lines: as §4
For data set [11], the species on record is Danio rerio. In words: Toxicity in zebrafish assessed as induction of apoptosis at 5 uM treated at 48 hrs post-fertilization measured after 3 days by acridine orange staining method. Format: organism-based. To be noted: in vivo, 72 h. In a few lines: as §4
Data set [12] can be described thus: as §3. To be noted: in vivo, read-out: Activity. In kind it is organism-based, Danio rerio. In a few lines: as §2
Data set [13] is described as follows: as §1. Format: organism-based, Danio rerio. To be noted: in vivo. The method, boiled down:
as §2

As to `Cc1ccc(NC(=O)C(=O)c2c[nH]c3ccccc23)cc1`, the Activity entry in the data set listed under Danio rerio [1] is on record as “Toxic”; in the data set with ScN2a, “Non-toxic”; in the data set filed under Danio rerio [4] it was “Non-toxic”; in [6], “Non-toxic”. Further, the concentration for a half-maximal effect (EC50) is 206 nM in [2] and 130 nM in data set [3]. Besides, the remaining at 0.5 h in [5] stood at 64.9%.

As for `O=C(Nc1ccc(-n2cccn2)cc1)C(=O)c1c[nH]c2ccccc12`, the Activity entry in the data set filed under Danio rerio [1] was “Toxic”; in the data set listed under Danio rerio [7] it was “Non-toxic”; with ScN2a, “Non-toxic”; in the data set filed under Danio rerio [8], “Non-toxic”; in the data set filed under Danio rerio [10] it was “Non-toxic”; in the data set filed under Danio rerio [11], “Non-toxic”. In addition, the Activity entry in data set [6] is listed as “Non-toxic”. Besides, the 50% effective concentration (EC50) in [2] was determined as 14 nM; in data set [3], 1 nM. Also, in [9], the solubility result is listed as “Insoluble”. Also, the remaining at 0.5 h in data set [5] was 93.6%.

Turning to `O=C(Nc1ccc(N2CCOCC2)cc1)C(=O)c1c[nH]c2ccccc12`, the Activity result is recorded as “Toxic” in the data set listed under Danio rerio [1], “Non-toxic” in the data set on ScN2a and “Non-toxic” in data set [6]. Besides, the figures for the EC50 in [2] and in [3] were 65 nM and 9 nM, respectively. Besides, the mortality at 72 h, 5 µM in [12] was found to be 20%.

Take `Cc1ccc2c(C(=O)C(=O)Nc3ccc(N4CCOCC4)cc3)c[nH]c2c1`: in data set [13], the survival at 72 h, 5 µM was 100%. For the same molecule, the EC50 in data set [3] worked out at 3.1 nM. For the same molecule, the Activity entry (in the data set listed under Danio rerio [7]; in the data set with ScN2a; in the data set filed under Danio rerio [8]; in the data set listed under Danio rerio [10]; in the data set listed under Danio rerio [11]; in data set [6]) was “Non-toxic” throughout. Besides, the mortality at 72 h, 5 µM in data set [12] was determined as 20%.

In the case of `COc1ccc(NC(=O)C(=O)c2c[nH]c3cc(Cl)ccc23)cc1`, the Activity result in the data set listed under Danio rerio [1] is on record as “Toxic”; in the data set on ScN2a it was “Non-toxic”; in [6] it was “Non-toxic”. Also, the EC50 in [3] came to 9.9 nM. Further, the remaining at 0.5 h in data set [5] was determined as 87.3%.

With `O=C(Nc1ccc(-n2cncn2)cc1)C(=O)c1c[nH]c2ccccc12`, in data set [9], the solubility entry is recorded as “Insoluble”.

Turning to `Cn1ccc(-c2ccc(NC(=O)C(=O)c3c[nH]c4ccccc34)cc2)n1`, the solubility result in [9] is “Insoluble”.

Turning to `COc1ccc(NC(=O)C(=O)c2c[nH]c3ccccc23)cc1`, the survival at 72 h, 5 µM in [13] was found to be 100%. Moreover, the concentration for a half-maximal effect (EC50) was determined as 91 nM in data set [2] and 11 nM in data set [3]. In addition, the Activity entry (with ScN2a; in data set [6]) was “Non-toxic” throughout. The mortality at 72 h, 5 µM in [12] stood at 20%. In addition, in data set [5], the remaining at 0.5 h was found to be 67.9%.

With `COc1ccc(NC(=O)C(=O)c2c[nH]c3cc(C#N)ccc23)cc1`, the survival at 72 h, 5 µM in [13] was determined as 100%. For the same molecule, the EC50 is 11 nM in data set [2] and 2.2 nM in [3]. The Activity result (in the data set filed under Danio rerio [7]; in the data set with ScN2a; in the data set filed under Danio rerio [8]; in the data set listed under Danio rerio [10]; in the data set filed under Danio rerio [11]; in data set [6]) was “Non-toxic” each time. For the same molecule, in [5], the remaining at 0.5 h was determined as 87.5%.

With `O=C(Nc1ccc(-n2cccn2)cc1)C(=O)c1c[nH]c2cc(Cl)ccc12`, the survival at 72 h, 5 µM in data set [13] was 100%. The figures for the EC50 in data set [2] and in data set [3] were 175 nM and 6.1 nM, respectively. Further, the Activity entry (in the data set on ScN2a; in data set [6]) was “Non-toxic” each time. Also, the remaining at 0.5 h in [5] amounted to 96.7%.

In the case of `Cc1ccc(NC(=O)C(=O)c2c[nH]c3c(Cl)cccc23)cc1`, in [13], the survival at 72 h, 5 µM stood at 100%. Besides, the EC50 in [2] turned out to be 1260 nM; in data set [3], 470 nM. Moreover, the Activity result (with ScN2a; in data set [6]) was “Non-toxic” throughout. In addition, the mortality at 72 h, 5 µM in [12] was 20%.

As to `COc1ccc(NC(=O)C(=O)c2c[nH]c3c(Cl)cccc23)cc1`, the Activity result in the data set filed under Danio rerio [1] was “Toxic”; with ScN2a, “Non-toxic”; in data set [6] it was “Non-toxic”. In addition, the concentration giving a half-maximal response (EC50) in data set [2] amounted to 247 nM; in data set [3], 24 nM.

`O=C(Nc1ccc(-n2cccc2)cc1)C(=O)c1c[nH]c2ccccc12`: the values for the Activity result (in the data set filed under Danio rerio [1]; in the data set on ScN2a; in data set [6]) were “Toxic”, “Non-toxic” and “Non-toxic”, respectively. Besides, the 50% effective concentration (EC50) in [3] is 6 nM. Further, the solubility entry in data set [9] was “Insoluble”.

With `O=C(Nc1ccc(-c2nnco2)cc1)C(=O)c1c[nH]c2ccccc12`, the solubility entry in [9] is on record as “Insoluble”.

As to `Cc1ccc(NC(=O)C(=O)c2c[nH]c3cc(C#N)ccc23)cc1`, the survival at 72 h, 5 µM in data set [13] worked out at 100%. Also, the EC50 in data set [2] was 26 nM; in [3] it was 10.9 nM. Besides, the Activity entry (in the data set on ScN2a; in [6]) was “Non-toxic” in each case. Besides, the mortality at 72 h, 5 µM in [12] was 20%. Moreover, in data set [5], the remaining at 0.5 h came out at 88.2%.

With `O=C(Nc1ccc(-n2ccnc2)cc1)C(=O)c1c[nH]c2ccccc12`, the EC50 in [2] stood at 16 nM; in data set [3], 1.3 nM. The Activity result (in the data set with ScN2a; in data set [6]) was “Non-toxic” throughout. For the same molecule, in data set [9], the solubility result is listed as “Insoluble”.

For orientation: EC50 means the concentration at which the effect is half-maximal.

For the origin of these results see ChEMBL document CHEMBL1909628, “Discovery of 6-substituted indole-3-glyoxylamides as lead antiprion agents with enhanced cell line activity, improved microsomal stability and low toxicity” (Eur J Med Chem, 2011).
